ChEMBL document CHEMBL2151010, “Characterization of a designed vascular endothelial growth factor receptor antagonist helical peptide with antiangiogenic activity in vivo” (J Med Chem, 2011)
Calls of active or inactive are those of the source. The rule behind the calls is not given here. Residues, ends and D or L forms follow the SMILES beside them.

Experiments:
HUVEC [1] = test: Binding affinity to VEGFR in human HUVEC grown in serum deprived medium using fluorescein-labeled compound at 50 to 5000 nM after 5 mins by flow cytometry; assay type: cell-based
Method in brief: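 HUVECs (3 × 10^4/100 μL) were suspended in EBM-2 with 0.1% heparin and 0.1% BSA. They were incubated for 5 min at 4 C in the dark with fluorescein-labelled peptide (50, 500, 5000 nM). For competition, 500 nM labelled peptide was used with VEGF165 (0.05, 5, 500 nM). Cells were washed, resuspended in PBS and analysed by flow cytometry. A PE-conjugated anti-β-1 integrin antibody (1:100) was the technical control.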

HUVEC [2] = test: Antagonist activity at VEGFR in human HUVEC grown in serum deprived medium assessed as inhibition of VEGF165-induced ERK1/2 phosphorylation at 50 nM after 15-30 mins by Western blot analysis; assay type: functional, cell-based
Method in brief: (§1)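 Serum-starved HUVECs in EBM-2 with 0.1% heparin and 0.1% BSA were treated at 37 C for 15 and 30 min with peptide, with or without VEGF165 (25 ng/mL). Total lysates (25 μg) were run on 12% SDS-PAGE and blotted for phospho-ERK1/2 and phospho-AKT. Total ERK1/2, AKT and GAPDH served as loading controls. Detection was by HRP secondary antibody and ECL.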

HUVEC [3] = test: Antagonist activity at VEGFR in human HUVEC grown in serum deprived medium assessed as inhibition of VEGF165-induced AKT phosphorylation at 50 nM after 15-30 mins by Western blot analysis; assay type: functional, cell-based; method in brief: as §1
HUVEC [4] = test: Induction of apoptosis in human HUVEC grown in serum deprived medium assessed as caspase 3 activity at 12.5 to 50 nM after 8 hrs by spectrofluorometry; assay type: functional, cell-based
Method in brief: (§2)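 Lysates of serum-deprived HUVECs (2 × 10^4 cells) were prepared in 50 mM Hepes, 1 mM DTT, 0.1 mM EDTA, 0.1% NP-40 and 0.1% CHAPS. Protein (20 μg) was incubated with 20 μM Ac-DEVD-AMC at 37 C for 3 h. Released AMC was read by spectrofluorometry at 380 nm excitation and 440 nm emission.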

HUVEC [5] = test: Induction of apoptosis in human HUVEC grown in serum deprived medium at 12.5 nM after 24 hrs by annexin V/fluorescein isothiocyanate-based flow cytometry; assay type: functional, cell-based
HUVEC [6] = test: Inhibition of VEGF165-induced cell proliferation in human HUVEC grown in serum deprived medium at 12.5 to 50 nM after 24 hrs relative to acetyl-KQMYLELGYATIKWL-amide; assay type: functional
Method in brief: (§3)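 HUVECs were seeded at 1200 cells/well and switched after 24 h to EBM-2 with 0.1% heparin and 0.1% BSA. They were treated with peptide, with or without VEGF165 (25 ng/mL), for 24 or 48 h at 37 C. DNA content was measured with CyQUANT NF reagent (1 h, 37 C) at 485 nm excitation. Quadruplicate samples were used, and values were expressed as percentage of proliferating cells.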

HUVEC [7] = test: Inhibition of VEGF165-induced cell proliferation in human HUVEC grown in serum deprived medium at 12.5 to 50 nM after 48 hrs; assay type: functional; method in brief: as §3
A-375 [8] = test: Antitumor activity against human A375 cells xenografted in athymic nude-Foxn1 nu/nu mouse assessed as tumor growth inhibition at 200 nM intratumorally administered for 15 days measured after 15 days relative to untreated control; assay type: functional
Method in brief: (§4)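 A375 cells (5 × 10^6 in 150 μL Hanks' solution) were injected subcutaneously on the back of 6-week-old female athymic nude-Foxn1nu/nu mice. After one week, mice were randomized (10/group) to PBS (100 μL) or peptide (200 nM), given intratumorally twice weekly. Tumours were measured by caliper and volume was calculated as V = (ab²)/2. Groups were compared by ANOVA.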

A-375 [9] = test: Antitumor activity against human A375 cells xenografted in athymic nude-Foxn1 nu/nu mouse assessed as tumor growth inhibition at 200 nM intratumorally administered for 15 days measured after 15 days relative to acetyl-KQMYLELGYATIKWL-amide; assay type: functional; method in brief: as §4
A-375 [10] = test: Antitumor activity against human A375 cells xenografted in athymic nude-Foxn1 nu/nu mouse assessed as inhibition of tumor angiogenesis measuring CD31 expression at 200 nM intratumorally administered for 7 days by immunohistochemical analysis; assay type: functional
Method in brief: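 Tumours from A375 xenografts in nude mice, treated intratumorally with peptide (200 nM) or PBS twice weekly, were excised after 1 week. They were formalin-fixed and cut into 5 μm paraffin sections. Sections were stained for CD31 by avidin-biotin peroxidase with diaminobenzidine and counterstained with hematoxylin.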

HUVEC [11] = test: Antagonist activity at VEGFR in human HUVEC grown in serum deprived medium assessed as inhibition of VEGF165-induced ERK1/2 phosphorylation at 50 nM after 24 hrs by Western blot analysis; assay type: functional, cell-based
Method in brief: (§5)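 Whole-cell lysates (25 μg) were run on 12% SDS-PAGE and immunoblotted for phospho-ERK1/2 and phospho-RB. Total ERK1/2, RB and GAPDH were the loading controls. Read-out was ECL.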

HUVEC [12] = test: Antagonist activity at VEGFR in human HUVEC grown in serum deprived medium assessed as inhibition of VEGF165-induced RB phosphorylation at 50 nM after 15-30 mins by Western blot analysis; assay type: functional, cell-based
HUVEC [13] = test: Antagonist activity at VEGFR in human HUVEC grown in serum deprived medium assessed as inhibition of VEGF165-induced ERK1/2 phosphorylation at 12.5 nM after 24 hrs by Western blot analysis; assay type: functional, cell-based; method in brief: as §5
[14] = Half life of the compound; assay type: physicochemical
Method in brief: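 Peptide was diluted to a final 0.5 mg/mL in 25% (v:v) pooled human male AB serum at 37 C. Aliquots were taken at 0, 15, 30, 60, 90 and 120 min and at 24 h, centrifuged at 4 C and diluted to 0.1 mg/mL. Remaining intact peptide was quantified by RP-HPLC on a C18 column with 38–48% CH3CN (0.1% TFA) elution.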

[15] = Antiangiogenic activity against VEGF165-induced CD1 nude mouse endothelial cells at 200 nM after 21 days by FITC-based fluorescence microscopy
HUVEC [16] = test: Antagonist activity at VEGFR in human HUVEC grown in serum deprived medium assessed as inhibition of VEGF165-induced RB phosphorylation at 50 nM after 15-30 mins by Western blot analysis
HUVEC [17] = test: Induction of apoptosis in human HUVEC grown in serum deprived medium assessed as caspase 3 activity at 50 nM after 8 hrs by spectrofluorometry; assay type: functional, cell-based; method in brief: as §2
HUVEC [18] = test: Inhibition of VEGF165-induced cell proliferation in human HUVEC grown in serum deprived medium at 50 nM after 24 hrs; assay type: functional, cell-based; method in brief: as §3
HUVEC [19] = test: Inhibition of VEGF165 induced cell proliferation in human HUVEC grown in serum deprived medium at 50 nM after 48 hrs; assay type: functional, cell-based; method in brief: as §3
Endothelial cell = test: Antiangiogenic activity against VEGF165-induced CD1 nude mouse endothelial cells at 200 nM after 21 days by FITC-based fluorescence microscopy

Row | Compound | Activity (HUVEC [1]) | inhibition (HUVEC [2]) | inhibition (HUVEC [3]) | Activity (HUVEC [4]) | Activity (HUVEC [5]) | inhibition (INH) (HUVEC [6]) | inhibition (INH) (HUVEC [7]) | TGI (A-375 [8]) | TGI (A-375 [9]) | inhibition (INH) (A-375 [10]) | inhibition (HUVEC [11]) | inhibition (HUVEC [12]) | inhibition (HUVEC [13]) | half-life [14] | Activity [15] | inhibition (HUVEC [16]) | Activity (HUVEC [17]) | inhibition (HUVEC [18]) | inhibition (HUVEC [19]) | Activity (Endothelial cell)
1 | CC[C@H](C)[C@H](NC(=O)CNC(=O)[C@H](CCCCN)NC(=O)[C@H](Cc1ccc(O)cc1)NC(=O)[C@H](C)NC(=O)[C@H](CC(C)C)NC(=O)[C@H](CCC(N)=O)NC(=O)[C@H](Cc1ccc(O)cc1)NC(=O)[C@H](CC(C)C)NC(=O)[C@H](CCC(=O)O)NC(=O)[C@H](CCSC)NC(=O)[C@H](Cc1c[nH]c2ccccc12)NC(=O)[C@@H](NC(=O)[C@H](CC(C)C)NC(=O)[C@H](CCCCN)NC(C)=O)[C@@H](C)O)C(N)=O (Ac-KLTWMELYQLAYKGI-NH2) | Active | Active | Active | Active | Active | 40% | >85% | 36% | 47% | 50% | Active | Active | Active | 1.5 h | 85% | Active | – | – | – | –
2 | CC[C@H](C)[C@H](NC(=O)[C@@H](NC(=O)[C@H](C)NC(=O)[C@H](Cc1ccc(O)cc1)NC(=O)CNC(=O)[C@H](CC(C)C)NC(=O)[C@H](CCC(=O)O)NC(=O)[C@H](CC(C)C)NC(=O)[C@H](Cc1ccc(O)cc1)NC(=O)[C@H](CCSC)NC(=O)[C@H](CCC(N)=O)NC(=O)[C@H](CCCCN)NC(C)=O)[C@@H](C)O)C(=O)N[C@@H](CCCCN)C(=O)N[C@@H](Cc1c[nH]c2ccccc12)C(=O)N[C@@H](CC(C)C)C(N)=O (Ac-KQMYLELGYATIKWL-NH2) | inactive | inactive | inactive | – | inactive | – | – | inactive | – | – | – | – | – | – | – | – | inactive | inactive | inactive | inactive
